ChEMBL document CHEMBL3272012, “5-(Tetradecyloxy)-2-furancarboxylic acid and related hypolipidemic fatty acid-like alkyloxyarylcarboxylic acids” (J Med Chem, 1977)

Key:
Rattus norvegicus [1] = test: Increase in liver weight in Wistar rat at 430 umol/kg/day administered through diet for 4 days; format: ADME, organism-based; details: in vivo, po, 96 h
Summary of the method: (§1)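 Male Wistar rats (170-190 g initial), groups of six, dosed via diet ad libitum for 4 or 10 days, daily dose from food consumption. Liver wet weight measured, expressed as g/100 g final body weight, compared with untreated controls run simultaneously.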

Rattus norvegicus [2] = test: Increase in cholesterol level in Wistar rat liver at 430 umol/kg/day administered through diet for 4 days; format: ADME, organism-based; details: in vivo, po, 96 h
Summary of the method: (§2)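 Male Wistar rats (170-190 g), six per group, given compound by admixture to lab chow ad libitum for 4 or 10 days, dose derived from food intake. Liver cholesterol determined by automated procedure, expressed as mg/g wet tissue, compared with an untreated control group by Student's t test.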

Rattus norvegicus [3] = test: Hypolipidemic activity in Wistar rat assessed as reduction in plasma cholesterol level at 430 umol/kg/day administered through diet for 4 days; format: functional; details: 96 h
Summary of the method: (§3)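 Young male Wistar rats, 170-190 g initial weight, groups of six, given compound mixed thoroughly into Purina Lab Chow ad libitum for 4 or 10 days as stated. Daily dose calculated from food consumption and body weight. Bled by cardiac puncture at end of treatment; plasma cholesterol measured by automated procedure. Expressed as percent reduction versus simultaneous untreated control group; Student's t test.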

Rattus norvegicus [4] = test: Hypolipidemic activity in Wistar rat assessed as reduction in plasma triglyceride level at 430 umol/kg/day administered through diet for 4 days; format: functional; details: 96 h
Summary of the method: (§4)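 Young male Wistar rats (initial weight 170-190 g), groups of six, fed compound mixed into Purina Lab Chow ad libitum for 4 or 10 days; daily dose calculated from food consumption and body weight. Bled by cardiac puncture; plasma cholesterol and triglycerides by automated procedures; percent reduction versus simultaneous untreated controls, Student's t test.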

Rattus norvegicus [5] = test: Hypolipidemic activity in Wistar rat assessed as reduction in plasma cholesterol level at 401 umol/kg/day administered through diet for 4 days; format: functional; details: 96 h
Summary of the method: (§5)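 Young male Wistar rats, 170-190 g at start, in groups of six, given compound mixed into Purina Lab Chow ad libitum for 4 or 10 days as stated. Daily dose was calculated from food consumption and body weight. Plasma was taken by cardiac puncture at the end and cholesterol measured by automated procedure. Results are % reduction versus a concurrent untreated control group, with Student's t test.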

Rattus norvegicus [6] = test: Hypolipidemic activity in Wistar rat assessed as reduction in plasma triglyceride level at 401 umol/kg/day administered through diet for 4 days; format: functional; details: 96 h; summary of the method: as §4
Rattus norvegicus [7] = test: Increase in liver weight in Wistar rat at 401 umol/kg/day administered through diet for 4 days; format: ADME, organism-based; details: in vivo, po, 96 h; summary of the method: as §1
Rattus norvegicus [8] = test: Hypolipidemic activity in Wistar rat assessed as reduction in plasma triglyceride level at 419 umol/kg/day administered through diet for 10 days; format: functional; details: 240 h; summary of the method: as §4
Rattus norvegicus [9] = test: Increase in liver weight in Wistar rat at 419 umol/kg/day administered through diet for 10 days; format: ADME, organism-based; details: in vivo, po, 240 h; summary of the method: as §1
Rattus norvegicus [10] = test: Hypolipidemic activity in Wistar rat assessed as reduction in plasma cholesterol level at 419 umol/kg/day administered through diet for 10 days; format: functional; details: 240 h; summary of the method: as §3
Rattus norvegicus [11] = test: Increase in cholesterol level in Wistar rat liver at 419 umol/kg/day administered through diet for 10 days; format: ADME, organism-based; details: in vivo, po, 240 h; summary of the method: as §2
Rattus norvegicus [12] = test: Increase in cholesterol level in Wistar rat liver at 420 umol/kg/day administered through diet for 10 days; format: ADME, organism-based; details: in vivo, po, 240 h; summary of the method: as §2
Rattus norvegicus [13] = test: Increase in liver weight in Wistar rat at 420 umol/kg/day administered through diet for 10 days; format: ADME, organism-based; details: in vivo, po, 240 h
Rattus norvegicus [14] = test: Hypolipidemic activity in Wistar rat assessed as reduction in plasma triglyceride level at 420 umol/kg/day administered through diet for 10 days; format: functional; details: 240 h; summary of the method: as §4
Rattus norvegicus [15] = test: Hypolipidemic activity in Wistar rat assessed as reduction in plasma cholesterol level at 420 umol/kg/day administered through diet for 10 days; format: functional; details: 240 h; summary of the method: as §3
Rattus norvegicus [16] = test: Hypolipidemic activity in Wistar rat assessed as reduction in plasma triglyceride level at 482 umol/kg/day administered through diet for 4 days; format: functional; details: 96 h; summary of the method: as §4
Rattus norvegicus [17] = test: Increase in liver weight in Wistar rat at 482 umol/kg/day administered through diet for 4 days; format: ADME, organism-based; details: in vivo, po, 96 h; summary of the method: as §1
Rattus norvegicus [18] = test: Hypolipidemic activity in Wistar rat assessed as reduction in plasma cholesterol level at 482 umol/kg/day administered through diet for 4 days; format: functional; details: 96 h; summary of the method: as §3
Rattus norvegicus [19] = test: Hypolipidemic activity in Wistar rat assessed as reduction in plasma triglyceride level at 420 umol/kg/day administered through diet for 4 days; format: functional; details: 96 h; summary of the method: as §4
Rattus norvegicus [20] = test: Hypolipidemic activity in Wistar rat assessed as reduction in plasma cholesterol level at 420 umol/kg/day administered through diet for 4 days; format: functional; details: 96 h; summary of the method: as §3
Rattus norvegicus [21] = test: Increase in liver weight in Wistar rat at 420 umol/kg/day administered through diet for 4 days; format: ADME, organism-based; details: in vivo, po, 96 h; summary of the method: as §1
Rattus norvegicus [22] = test: Increase in liver weight in Wistar rat at 381 umol/kg/day administered through diet for 4 days; format: ADME, organism-based; details: in vivo, po, 96 h
Rattus norvegicus [23] = test: Hypolipidemic activity in Wistar rat assessed as reduction in plasma triglyceride level at 381 umol/kg/day administered through diet for 4 days; format: functional; details: 96 h
Summary of the method: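 Young male Wistar rats (170-190 g initial weight), groups of six, fed test compound mixed into Purina Lab Chow ad libitum; daily dose calculated from food consumption and body weight. Bled by cardiac puncture at end of treatment; plasma triglycerides measured by automated procedure. Results given as percent reduction versus a simultaneous untreated control group, with significance by Student's t test.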

Rattus norvegicus [24] = test: Hypolipidemic activity in Wistar rat assessed as reduction in plasma cholesterol level at 381 umol/kg/day administered through diet for 4 days; format: functional; details: 96 h; summary of the method: as §5
Rattus norvegicus [25] = test: Hypolipidemic activity in Wistar rat assessed as reduction in plasma triglyceride level at 439 umol/kg/day administered through diet for 10 days; format: functional; details: 240 h; summary of the method: as §4
Rattus norvegicus [26] = test: Increase in liver weight in Wistar rat at 439 umol/kg/day administered through diet for 10 days; format: ADME, organism-based; details: in vivo, po, 240 h; summary of the method: as §1
Rattus norvegicus [27] = test: Hypolipidemic activity in Wistar rat assessed as reduction in plasma cholesterol level at 439 umol/kg/day administered through diet for 10 days; format: functional; details: 240 h; summary of the method: as §3
Rattus norvegicus [28] = test: Hypolipidemic activity in Wistar rat assessed as reduction in plasma cholesterol level at 439 umol/kg/day administered through diet for 4 days; format: functional; details: 96 h; summary of the method: as §3
Rattus norvegicus [29] = test: Increase in liver weight in Wistar rat at 439 umol/kg/day administered through diet for 4 days; format: ADME, organism-based; details: in vivo, po, 96 h; summary of the method: as §1
Rattus norvegicus [30] = test: Hypolipidemic activity in Wistar rat assessed as reduction in plasma triglyceride level at 439 umol/kg/day administered through diet for 4 days; format: functional; details: 96 h; summary of the method: as §4
Rattus norvegicus [31] = test: Hypolipidemic activity in Wistar rat assessed as reduction in plasma triglyceride level at 471 umol/kg/day administered through diet for 4 days; format: functional; details: 96 h
Rattus norvegicus [32] = test: Hypolipidemic activity in Wistar rat assessed as reduction in plasma cholesterol level at 471 umol/kg/day administered through diet for 4 days; format: functional; details: 96 h; summary of the method: as §3
Rattus norvegicus [33] = test: Increase in liver weight in Wistar rat at 471 umol/kg/day administered through diet for 4 days; format: ADME, organism-based; details: in vivo, po, 96 h
Rattus norvegicus [34] = test: Hypolipidemic activity in Wistar rat assessed as reduction in plasma cholesterol level at 480 umol/kg/day administered through diet for 4 days; format: functional; details: 96 h; summary of the method: as §3
Rattus norvegicus [35] = test: Increase in liver weight in Wistar rat at 480 umol/kg/day administered through diet for 4 days; format: ADME, organism-based; details: in vivo, po, 96 h
Rattus norvegicus [36] = test: Hypolipidemic activity in Wistar rat assessed as reduction in plasma triglyceride level at 480 umol/kg/day administered through diet for 4 days; format: functional; details: 96 h

CCCCCCCCCCCCCCOc1ccc(C(=O)OC)o1
Activity (Rattus norvegicus [1]): 8% | Activity (Rattus norvegicus [2]): 0% | inhibition in vivo at 430 µmol/kg (Rattus norvegicus [3]): 32% | inhibition in vivo at 430 µmol/kg (Rattus norvegicus [4]): 67%

CCCCCCCCCCCCCCCCOc1cccc(C(=O)OC)c1
Activity (Rattus norvegicus [1]): 3% | inhibition in vivo at 401 µmol/kg (Rattus norvegicus [5]): 0% | inhibition in vivo at 401 µmol/kg (Rattus norvegicus [6]): 0% | inhibition in vivo at 430 µmol/kg (Rattus norvegicus [3]): 0% | inhibition in vivo at 430 µmol/kg (Rattus norvegicus [4]): 0% | Activity (Rattus norvegicus [7]): 0%

CCCCCCCCCCCCCCCCOc1ccc(C(=O)O)cc1
inhibition in vivo at 419 µmol/kg (Rattus norvegicus [8]): 55% | Activity (Rattus norvegicus [9]): 5% | inhibition in vivo at 419 µmol/kg (Rattus norvegicus [10]): 15% | Activity (Rattus norvegicus [11]): 17%

CCCCCCCCCCCCCCOc1ccc(SCC(=O)O)cc1
Activity (Rattus norvegicus [12]): 3% | Activity (Rattus norvegicus [13]): 0% | inhibition in vivo at 420 µmol/kg (Rattus norvegicus [14]): 11% | inhibition in vivo at 420 µmol/kg (Rattus norvegicus [15]): 16%

CCCCCCCCCCCCCCOc1ccc(C#N)cc1
inhibition in vivo at 482 µmol/kg (Rattus norvegicus [16]): 6% | Activity (Rattus norvegicus [17]): 4% | inhibition in vivo at 482 µmol/kg (Rattus norvegicus [18]): 10%

CCCCCCCCCCCCCCOc1ccc(C(=O)C(F)(F)F)o1
inhibition in vivo at 420 µmol/kg (Rattus norvegicus [19]): 30% | inhibition in vivo at 420 µmol/kg (Rattus norvegicus [20]): 2% | Activity (Rattus norvegicus [21]): 0%

CCCCCCCCCCCCCCOc1c(Cl)cc(C(=O)OC)cc1Cl
Activity (Rattus norvegicus [22]): 0% | inhibition in vivo at 381 µmol/kg (Rattus norvegicus [23]): 73% | inhibition in vivo at 381 µmol/kg (Rattus norvegicus [24]): 1%

CCCCCCCCCCCCCCOc1ccc(C(=O)CC(N)=O)cc1
inhibition in vivo at 439 µmol/kg (Rattus norvegicus [25]): 3% | Activity (Rattus norvegicus [26]): 8% | inhibition in vivo at 439 µmol/kg (Rattus norvegicus [27]): 4%

CCCCCCCCCCCCCCOc1ccc(C(N)=O)o1
inhibition in vivo at 482 µmol/kg (Rattus norvegicus [16]): 14% | Activity (Rattus norvegicus [17]): 7% | inhibition in vivo at 482 µmol/kg (Rattus norvegicus [18]): 0%

CCCCCCCCCCCCCCOc1ccc(/C=C/C(=O)OC)cc1
Activity (Rattus norvegicus [1]): 3% | Activity (Rattus norvegicus [2]): 18% | inhibition in vivo at 430 µmol/kg (Rattus norvegicus [3]): 28% | inhibition in vivo at 430 µmol/kg (Rattus norvegicus [4]): 67%

CCCCCCCCCCCCCCOc1ccc(C(=O)OCC)c(O)c1
inhibition in vivo at 439 µmol/kg (Rattus norvegicus [28]): 0% | Activity (Rattus norvegicus [29]): 1% | inhibition in vivo at 439 µmol/kg (Rattus norvegicus [30]): 0%

CCCCCCCCCCCCCCOc1ccc(C(=O)O)c(C)c1
inhibition in vivo at 471 µmol/kg (Rattus norvegicus [31]): 27% | inhibition in vivo at 471 µmol/kg (Rattus norvegicus [32]): 6% | Activity (Rattus norvegicus [33]): 5%

CCCCCCCCCCCCCCOc1ccc(-c2nnn[nH]2)cc1
inhibition in vivo at 480 µmol/kg (Rattus norvegicus [34]): 0% | Activity (Rattus norvegicus [35]): 1% | inhibition in vivo at 480 µmol/kg (Rattus norvegicus [36]): 0%
